In ChEMBL document CHEMBL4834401, “Structure-Activity Relationship Studies of Coumarin-like Diacid Derivatives as Human G Protein-Coupled Receptor-35 (hGPR35) Agonists and a Consequent New Design Principle” (J Med Chem, 2021):
Calls of active or inactive are those of the source. No cut-off for these calls is given here.

Key:
[1] = target: T1, G-protein coupled receptor 35 (Homo sapiens, UniProt Q9HC97); assay: Agonist activity at human GPR35 receptor expressed in HT-29 cells assessed as desensitization of zaprinast-induced DMR response preincubated for 1 hr followed by zaprinast stimulation by DMR desensitization assay; assay type: functional, cell-based
T1 sequence (Q9HC97 whole entry): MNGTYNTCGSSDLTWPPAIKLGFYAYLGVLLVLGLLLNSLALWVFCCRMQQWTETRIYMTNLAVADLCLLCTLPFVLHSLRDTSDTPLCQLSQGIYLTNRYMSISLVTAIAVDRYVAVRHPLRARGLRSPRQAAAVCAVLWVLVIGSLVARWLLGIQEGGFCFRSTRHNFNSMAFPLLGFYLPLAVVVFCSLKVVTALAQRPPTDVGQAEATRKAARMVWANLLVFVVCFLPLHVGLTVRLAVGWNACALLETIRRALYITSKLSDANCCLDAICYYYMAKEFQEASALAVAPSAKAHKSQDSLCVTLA

[2] = target: Histamine H1 receptor (Homo sapiens) (UniProt P35367); assay: Agonist activity at histamine H1 receptor receptor (unknown origin) at 1 uM
Sequence of Histamine H1 receptor (Homo sapiens) (P35367 whole entry, looked up): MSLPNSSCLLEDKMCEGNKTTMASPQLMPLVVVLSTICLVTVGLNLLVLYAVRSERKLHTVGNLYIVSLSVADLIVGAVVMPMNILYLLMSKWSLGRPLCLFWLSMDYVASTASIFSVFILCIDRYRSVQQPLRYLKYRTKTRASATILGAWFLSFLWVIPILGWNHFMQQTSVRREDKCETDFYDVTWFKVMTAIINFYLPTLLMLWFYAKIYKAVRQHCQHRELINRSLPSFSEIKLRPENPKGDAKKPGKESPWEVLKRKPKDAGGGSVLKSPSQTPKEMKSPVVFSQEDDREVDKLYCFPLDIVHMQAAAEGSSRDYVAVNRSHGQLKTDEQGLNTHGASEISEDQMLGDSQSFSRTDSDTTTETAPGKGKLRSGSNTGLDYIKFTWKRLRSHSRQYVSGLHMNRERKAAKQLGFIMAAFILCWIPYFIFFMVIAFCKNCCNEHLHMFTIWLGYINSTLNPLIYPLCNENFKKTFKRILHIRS

[3] = target: Mu-type opioid receptor (Homo sapiens) (UniProt P35372); assay: Agonist activity at mu-opioid receptor (unknown origin) at 1 uM; assay type: functional
Sequence of Mu-type opioid receptor (Homo sapiens) (P35372 whole entry): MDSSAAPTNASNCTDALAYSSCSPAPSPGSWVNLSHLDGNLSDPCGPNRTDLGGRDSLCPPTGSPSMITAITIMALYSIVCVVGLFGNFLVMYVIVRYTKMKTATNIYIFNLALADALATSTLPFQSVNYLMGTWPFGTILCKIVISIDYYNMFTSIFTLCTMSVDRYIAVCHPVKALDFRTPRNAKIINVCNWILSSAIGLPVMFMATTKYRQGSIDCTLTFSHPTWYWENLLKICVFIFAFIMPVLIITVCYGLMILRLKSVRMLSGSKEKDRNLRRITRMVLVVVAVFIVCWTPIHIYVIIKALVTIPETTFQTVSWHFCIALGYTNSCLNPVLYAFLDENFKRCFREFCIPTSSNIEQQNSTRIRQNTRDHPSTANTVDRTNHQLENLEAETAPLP
Procedure, shortened: (§1)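 Each receptor was expressed separately in its own cell line, and compounds were added at 1 μM. Cells were seeded on biosensor plates and grown overnight to a confluent monolayer. They were then washed, kept in Hank's balanced salt solution, and equilibrated 1 h in the reader. After a 2 min baseline, the label-free dynamic mass redistribution (DMR) response was recorded immediately after compound addition.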

[4] = target: T2, Free fatty acid receptor 4 (Homo sapiens) (UniProt Q5NUL3); assay: Agonist activity at FFA4 receptor (unknown origin) at 1 uM; assay type: functional; procedure, shortened: as §1
T2 sequence (whole entry): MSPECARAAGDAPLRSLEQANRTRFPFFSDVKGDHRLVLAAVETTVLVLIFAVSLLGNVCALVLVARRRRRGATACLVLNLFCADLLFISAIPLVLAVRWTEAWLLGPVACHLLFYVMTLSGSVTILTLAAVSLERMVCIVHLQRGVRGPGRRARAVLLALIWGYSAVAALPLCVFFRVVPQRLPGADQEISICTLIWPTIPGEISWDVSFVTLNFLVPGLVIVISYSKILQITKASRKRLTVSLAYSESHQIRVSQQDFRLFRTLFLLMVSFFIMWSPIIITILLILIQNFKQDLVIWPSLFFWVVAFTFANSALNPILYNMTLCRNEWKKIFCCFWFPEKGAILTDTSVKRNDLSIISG

[5] = target: T1, G-protein coupled receptor 35; assay: Agonist activity at human GPR35 receptor expressed in CHO-K1 cells assessed as dynamic mass redistribution response by DMR assay; assay type: functional, cell-based
[6] = target: D(2) dopamine receptor (Homo sapiens) (UniProt P14416); assay: Agonist activity at dopamine D2 receptor (unknown origin) at 1 uM; assay type: functional; procedure, shortened: as §1
Sequence of D(2) dopamine receptor (Homo sapiens) (P14416 whole entry): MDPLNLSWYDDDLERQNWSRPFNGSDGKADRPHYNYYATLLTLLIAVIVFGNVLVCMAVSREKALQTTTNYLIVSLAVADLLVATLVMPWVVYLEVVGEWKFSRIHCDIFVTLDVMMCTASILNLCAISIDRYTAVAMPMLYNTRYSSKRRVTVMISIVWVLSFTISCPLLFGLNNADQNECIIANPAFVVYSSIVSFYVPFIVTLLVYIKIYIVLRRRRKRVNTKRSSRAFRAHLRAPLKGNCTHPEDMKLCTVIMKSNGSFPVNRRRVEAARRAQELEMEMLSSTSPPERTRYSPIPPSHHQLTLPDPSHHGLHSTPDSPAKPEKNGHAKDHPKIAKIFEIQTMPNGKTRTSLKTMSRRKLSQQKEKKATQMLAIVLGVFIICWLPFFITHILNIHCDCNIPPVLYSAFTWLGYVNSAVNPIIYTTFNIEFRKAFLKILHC

[7] = target: Muscarinic acetylcholine receptor M3 (Homo sapiens) (UniProt P20309); assay: Agonist activity at muscarinic M3 receptor (unknown origin) at 1 uM; assay type: functional; procedure, shortened: as §1
Sequence of Muscarinic acetylcholine receptor M3 (Homo sapiens) (P20309 whole entry, looked up): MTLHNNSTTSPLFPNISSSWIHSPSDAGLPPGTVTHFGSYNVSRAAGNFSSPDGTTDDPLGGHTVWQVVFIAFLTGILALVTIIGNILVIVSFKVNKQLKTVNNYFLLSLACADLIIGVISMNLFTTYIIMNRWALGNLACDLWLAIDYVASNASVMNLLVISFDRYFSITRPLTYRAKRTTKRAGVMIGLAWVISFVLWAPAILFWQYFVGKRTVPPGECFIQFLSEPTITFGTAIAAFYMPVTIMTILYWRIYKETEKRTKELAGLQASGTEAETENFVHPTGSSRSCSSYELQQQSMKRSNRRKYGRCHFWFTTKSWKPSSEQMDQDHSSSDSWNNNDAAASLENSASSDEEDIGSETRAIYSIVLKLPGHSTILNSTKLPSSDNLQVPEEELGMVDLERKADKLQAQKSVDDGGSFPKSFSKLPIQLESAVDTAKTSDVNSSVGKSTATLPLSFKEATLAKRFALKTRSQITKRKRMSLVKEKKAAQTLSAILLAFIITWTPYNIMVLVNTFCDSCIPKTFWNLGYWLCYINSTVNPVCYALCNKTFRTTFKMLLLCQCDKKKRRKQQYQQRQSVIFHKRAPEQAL

[8] = target: T1, G-protein coupled receptor 35; assay: Agonist activity at human GPR35 receptor expressed in CHO-K1 cells assessed as desensitization of zaprinast-induced DMR response preincubated for 1 hr followed by zaprinast stimulation by DMR desensitization assay; assay type: functional, cell-based
[9] = target: T1, G-protein coupled receptor 35; assay: Agonist activity at human GPR35 receptor expressed in HT-29 cells assessed as reduction in dynamic mass redistribution response in presence of GPR35 antagonist ML-145 by DMR assay; assay type: functional, cell-based
[10] = target: T1, G-protein coupled receptor 35; assay: Agonist activity at human GPR35 receptor expressed in HT-29 cells assessed as dynamic mass redistribution response by DMR assay; assay type: functional, cell-based
[11] = target: T1, G-protein coupled receptor 35; assay: Agonist activity at human GPR35 receptor expressed in HEK293T cells co-expressing beta-arrestin2 assessed as induction of beta-arrestin2 recruitment by BRET assay; assay type: functional, cell-based

SMILES	IC50 [1] [nM]	Activity [2]	Activity [3]	Activity [4]	EC50 [5] [nM]	Activity [6]	Activity [7]	IC50 [8] [nM]	IC50 [9] [nM]	EC50 [10] [nM]	EC50 [11] [nM]
COc1ccc(-c2cc3cc(C(=O)O)c(=O)oc3c3cc(C(=O)O)c(=O)oc23)cc1	7	inactive	inactive	inactive	6.93	inactive	inactive	2.45	470	20	
COc1cccc(-c2cc3cc(C(=O)O)c(=O)oc3cc2O)c1	1380								2260	1600	
O=C(O)c1cc2cc(-c3cccs3)c(O)cc2oc1=O	1450								160	2880	
COc1ccccc1-c1cc2cc(C(=O)O)c(=O)oc2cc1O	17600								120	23900	
Cc1c2oc(=O)c(C(=O)O)cc2cc2cc(C(=O)O)c(=O)oc12	42								350	140	
CCCCc1cc2c(=O)cc(C(=O)O)[nH]c2c2c(=O)cc(C(=O)O)[nH]c12 [BUFROLIN]											13
O=C(O)c1cc2cc(Br)c(O)cc2oc1=O									130		
COc1cccc(-c2cc3cc(C(=O)O)c(=O)oc3c3cc(C(=O)O)c(=O)oc23)c1	3								170	15	
Cc1c2[nH]c(C(=O)O)cc(=O)c2cc2c(=O)cc(C(=O)O)[nH]c12	2	inactive	inactive	inactive	1.08	inactive	inactive	0.74	789	8	
COc1cc(C(=O)O)nc2c(C)c3nc(C(=O)O)cc(OC)c3cc12	65	inactive	inactive	inactive	8.13	inactive	inactive	6.11	282	100	
O=C(O)c1cc2c(oc1=O)c(Br)cc1cc(-c3nnn[nH]3)c(=O)oc12	18	inactive	inactive	inactive	25.9	inactive	inactive	15.9	830	18	
CCCOc1ccccc1-c1nc2[nH]nnc2c(=O)[nH]1			inactive	inactive		inactive					
O=C(O)c1cc2c(oc1=O)c(-c1ccc(F)cc1)cc1cc(C(=O)O)c(=O)oc12									1030	33	
O=C(O)c1cc(C(=O)O)c2c(n1)C(=O)C(=O)c1cc(C(=O)O)[nH]c1-2 [PYRROLOQUINOLINE QUINONE]	30								582	71	
Cc1c2nc(C(=O)O)cc(Cl)c2cc2c(Cl)cc(C(=O)O)nc12	15	inactive	inactive	inactive	5.08	inactive	inactive	3.52	2530	54	
